Laboratory results as given in ChEMBL document CHEMBL3763151, “Antinociceptive Grayanoids from the Roots of Rhododendron molle” (J Nat Prod, 2015).
Activity calls are given as the source filed them.

Experiments:
Mus musculus [1] = assay: Antinociceptive activity in Kunming mouse model of STZ-induced diabetic neuropathy pain assessed as increase in paw withdrawal mechanical threshold at 0.2 to 0.4 mg/kg, po relative to gabapentin; assay type: functional
Procedure, shortened: (§1)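 Streptozotocin-diabetic mice with mechanical hyperalgesia were dosed orally (n = 8), with vehicle and gabapentin groups for comparison. Data are mean ± SEM. Significance vs vehicle by one-way ANOVA followed by Bonferroni test.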

Mus musculus [2] = assay: Antinociceptive activity in Kunming mouse model of acute pain assessed as inhibition of acetic acid-induced writhes at 0.08 mg/kg, ip administered 30 mins prior to acetic acid challenge measured for 30 mins relative to control; assay type: functional
Procedure, shortened: (§2)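 Acetic acid-induced writhing in mice after ip dosing, with a vehicle-injected group for comparison. Reported as mean ± SEM of 12 mice per group. Significance vs vehicle by one-way ANOVA followed by Bonferroni test.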

Mus musculus [3] = assay: Antinociceptive activity in ip dosed Kunming mouse model of acute pain assessed as inhibition of acetic acid-induced writhes administered 30 mins prior to acetic acid challenge measured for 30 mins; assay type: functional; conditions: for ED50: read-out: ID50 (the source's name); procedure, shortened: as §2
Mus musculus [4] = assay: Antinociceptive activity in Kunming mouse assessed as increase in licking latency time at 0.02 to 0.08 mg/kg, ip by hot plate test; assay type: functional, organism-based
Mus musculus [5] = assay: Antinociceptive activity in Kunming mouse model of acute pain assessed as inhibition of acetic acid-induced writhes at 0.08 mg/kg, ip administered 30 mins prior to acetic acid challenge measured for 30 mins in presence of nonselective opioid antagonist naloxone; assay type: functional, organism-based
Mus musculus [6] = assay: Toxicity in ip dosed Kunming mouse by Karber's method; assay type: organism-based; conditions: in vivo
Mus musculus [7] = assay: Antinociceptive activity in ip dosed Kunming mouse model of formalin-induced pain assessed as reduction of time spent in licking in phase 1 administered 30 mins before formalin injection measured for 5 mins; assay type: functional, organism-based
Procedure, shortened: (§3)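 Formalin test scored in phase I and phase II after ip dosing, against a vehicle group (n = 10). Control drugs used: morphine and ibuprofen. Data are mean ± SEM. Significance vs vehicle by one-way ANOVA followed by Bonferroni test.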

Mus musculus [8] = assay: Antinociceptive activity in ip dosed Kunming mouse model of formalin-induced pain assessed as reduction of time spent in licking in phase 2 administered 30 mins before formalin injection measured for 15 to 30 mins; assay type: functional, organism-based; procedure, shortened: as §3
Mus musculus [9] = assay: Antinociceptive activity in po dosed Kunming mouse model of STZ-induced diabetic neuropathy pain assessed as complete reversal of mechanical hyperalgesia; assay type: functional, organism-based; procedure, shortened: as §1
[10] = Selectivity index, ratio of LD50 for toxicity in Kunming mouse to ID50 for antinociceptive activity in Kunming mouse model of acute pain; assay type: organism-based; conditions: in vivo, read-out: Selectivity Index
Mus musculus [11] = assay: Antinociceptive activity in Kunming mouse model of acute pain assessed as inhibition of acetic acid-induced writhes at 5 mg/kg, ip administered 30 mins prior to acetic acid challenge measured for 30 mins; assay type: functional, organism-based
Procedure, shortened: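 Acute-pain model in mice: compounds given ip, and writhing counted against vehicle-injected mice.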

Mus musculus [12] = assay: Antinociceptive activity in Kunming mouse assessed as increase in licking latency time at 0.08 mg/kg, ip by hot plate test; assay type: functional, organism-based
Mus musculus [13] = assay: Antinociceptive activity in Kunming mouse model of STZ-induced diabetic neuropathy pain assessed as increase in paw withdrawal mechanical threshold at 50 mg/kg, po; assay type: functional, organism-based; procedure, shortened: as §1
Mus musculus [14] = assay: Antinociceptive activity in Kunming mouse model of formalin-induced pain assessed as reduction of time spent in licking in phase 1 at 60 mg/kg, ip administered 30 mins before formalin injection measured for 5 mins; assay type: functional, organism-based
Procedure, shortened: (§4)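 Formalin test in mice with phases I and II scored separately. Compounds given ip, n = 10 per group. Data are mean ± SEM, compared with the vehicle group by one-way ANOVA followed by the Bonferroni test.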

Mus musculus [15] = assay: Antinociceptive activity in Kunming mouse model of formalin-induced pain assessed as reduction of time spent in licking in phase 2 at 60 mg/kg, ip administered 30 mins before formalin injection measured after 15 mins up to 30 mins; assay type: functional, organism-based; procedure, shortened: as §4
Mus musculus [16] = assay: Antinociceptive activity in Kunming mouse model of acute pain assessed as inhibition of acetic acid-induced writhes at 0.8 mg/kg, ip administered 30 mins prior to acetic acid challenge measured for 30 mins in presence of nonselective opioid antagonist naloxone; assay type: functional, organism-based
Mus musculus [17] = assay: Antinociceptive activity in Kunming mouse model of formalin-induced pain assessed as reduction of time spent in licking in phase 1 at 2 mg/kg, ip administered 30 mins before formalin injection measured for 5 mins; assay type: functional, organism-based; procedure, shortened: as §3
Mus musculus [18] = assay: Antinociceptive activity in Kunming mouse model of formalin-induced pain assessed as reduction of time spent in licking in phase 2 at 2 mg/kg, ip administered 30 mins before formalin injection measured after 15 mins up to 30 mins; assay type: functional, organism-based; procedure, shortened: as §3

CC1(C)[C@@H](O)[C@H](O)[C@H]2[C@](C)(O)[C@@H]3CC[C@@H]4[C@@H](O)[C@@]3(C[C@@H](O)[C@@]21O)C[C@@]4(C)O
fold change (FC) (Mus musculus [1]): 100 | inhibition in vivo at 0.08 mg/kg (Mus musculus [2]): 64.2% | inhibition (Mus musculus [3]): Dose-dependent effect | ED50 (Mus musculus [3]): 0.0727 mg/kg | Activity (Mus musculus [4]): inactive | inhibition (Mus musculus [5]): Active | LD50 (Mus musculus [6]): 1.791 mg/kg | Activity (Mus musculus [7]): Dose-dependent effect | Activity (Mus musculus [8]): Dose-dependent effect | Activity (Mus musculus [9]): Dose-dependent effect | selectivity ratio [10]: 24.6

C=C1[C@@H]2CC[C@@H]3[C@@H](O)[C@@]2(C[C@@H](O)[C@@]2(O)[C@H]1C[C@H](O)C2(C)C)C[C@@]3(C)O
inhibition (Mus musculus [11]): Active

CC1(C)[C@@H](O)[C@@H](O)[C@@H]2[C@@](C)(O)[C@@H]3CC[C@@H]4[C@@H](O)[C@@]3(C[C@@H](O)[C@@]21O)C[C@@]4(C)O
inhibition (Mus musculus [11]): Active

C=C1[C@@H]2[C@H](O)[C@H](O)C(C)(C)[C@@]2(O)[C@H](O)C[C@]23C=C(C)[C@H](CC[C@@H]12)[C@H]3O
inhibition (Mus musculus [11]): inactive

CC1(C)[C@@H](O)C[C@H]2[C@](C)(O)[C@@H]3CC[C@@H]4[C@@H](O)[C@@]3(C[C@@H](O)[C@@]21O)C[C@@]4(C)O [GRAYANOTOXIN III]
inhibition in vivo at 0.08 mg/kg (Mus musculus [2]): 55.6%

CC1(C)[C@@H](O[C@@H]2O[C@H](CO)[C@@H](O)[C@H](O)[C@H]2O)[C@H](O)[C@H]2[C@](C)(O)[C@@H]3CC[C@@H]4[C@@H](O)[C@@]3(C[C@@H](O)[C@@]21O)C[C@@]4(C)O
inhibition (Mus musculus [11]): Active

CC1(C)[C@@H](O[C@@H]2O[C@H](CO)[C@@H](O)[C@H](O)[C@H]2O)[C@@H](O)[C@@H]2[C@@](C)(O)[C@@H]3CC[C@@H]4C[C@@]3(C[C@@H](O)[C@@]21O)C[C@@]4(C)O
inhibition (Mus musculus [11]): Active

CC1(C)[C@H]2O[C@H]2[C@H]2[C@](C)(O)[C@@H]3CC[C@@H]4[C@@H](O)[C@@]3(C[C@@H](O)[C@@]21O)C[C@@]4(C)O
fold change (FC) (Mus musculus [1]): 100 | Activity (Mus musculus [12]): Active | inhibition in vivo at 0.08 mg/kg (Mus musculus [2]): 73.7% | inhibition (Mus musculus [3]): Dose-dependent effect | ED50 (Mus musculus [3]): 0.0469 mg/kg | inhibition (Mus musculus [5]): Active | LD50 (Mus musculus [6]): 0.271 mg/kg | Activity (Mus musculus [7]): Dose-dependent effect | Activity (Mus musculus [8]): Dose-dependent effect | Activity (Mus musculus [9]): Dose-dependent effect | selectivity ratio [10]: 5.8

C=C1[C@@H]2CC[C@@H]3C[C@@]2(C[C@@H](O)[C@@]2(O)[C@@H]1[C@H](O)[C@H](O)C2(C)C)C[C@@]3(C)O
inhibition (Mus musculus [11]): Active

CC1(C)[C@H]2O[C@H]2[C@H]2[C@](C)(O)[C@@H]3C[C@@H](O)[C@@H]4[C@@H](O)[C@@]3(C[C@@H](O)[C@@]21O)C[C@@]4(C)O
inhibition (Mus musculus [11]): Active

C=C1[C@@H]2[C@@H](O)[C@H](O[C@@H]3O[C@H](CO)[C@@H](O)[C@H](O)[C@H]3O)C(C)(C)[C@@]2(O)[C@H](O)C[C@]23C[C@@](C)(O)[C@H](CC[C@@H]12)[C@H]3O
inhibition (Mus musculus [11]): inactive

NCC1(CC(=O)O)CCCCC1
Activity (Mus musculus [13]): Active

CC1=C2CC[C@@H]3[C@@H](O)[C@@]2(C[C@@H](O)[C@@]2(O)[C@H]1[C@@H](O)[C@H](O)C2(C)C)C[C@@]3(C)O
inhibition (Mus musculus [11]): inactive

CC(C)Cc1ccc(C(C)C(=O)O)cc1 (stereo not drawn)
Activity (Mus musculus [14]): inactive | Activity (Mus musculus [15]): Active

CN1CC[C@]23c4c5ccc(O)c4O[C@H]2[C@@H](O)C=C[C@H]3[C@H]1C5 [MORPHINE]
ED50 (Mus musculus [3]): 0.343 mg/kg | inhibition (Mus musculus [16]): inactive | Activity (Mus musculus [17]): Active | Activity (Mus musculus [18]): Active

C=C1C[C@@]23C[C@@H](O)[C@@]4(O)[C@H](C(=C)[C@@H]2CC[C@@H]1[C@H]3O)[C@@H](O)[C@H](O)C4(C)C
inhibition (Mus musculus [11]): inactive

CC1(C)[C@@H](O[C@@H]2O[C@H](CO)[C@@H](O)[C@H](O)[C@H]2O)[C@@H](O)[C@H]2[C@](C)(O)[C@@H]3CC[C@@H]4[C@@H](O)[C@@]3(C[C@@H](O)[C@@]21O)C[C@@]4(C)O
inhibition (Mus musculus [11]): inactive

C=C1[C@@H]2[C@@H](O)[C@H](O)C(C)(C)[C@@]2(O)[C@H](O)C[C@]23C[C@@](C)(O)[C@H](CC[C@@H]12)[C@H]3O
inhibition (Mus musculus [11]): inactive

C=C1[C@@H]2[C@H](O)[C@H](O[C@@H]3O[C@H](CO)[C@@H](O)[C@H](O)[C@H]3O)C(C)(C)[C@@]2(O)[C@H](O)C[C@]23C[C@@](C)(O)[C@H](CC[C@@H]12)[C@H]3O
inhibition (Mus musculus [11]): inactive
